Measured values reported in ChEMBL document CHEMBL1125875, “Renin inhibitory peptides. Incorporation of polar, hydrophilic end groups into an active renin inhibitory peptide template and their evaluation in a human renin infused rat model and in conscious sodium-depleted monkeys” (J Med Chem, 1991).
pIC50: −log10 of the molar value. Numbered stars: 1 amine (or outer) side, 2 acyl side, 3 side chain; on linkers, the order of the positions; unused ones are H or OH. Square brackets hold non-standard residues; d marks the D form. Peptide text beside a SMILES is read from it. * marks the point of attachment. ξ: configuration not given here. LeuΨ(ξCHOHCH2)Val = CC(C)C[C@H](N[*:1])C(O)C[C@H](C(=O)[*:2])C(C)C; X1 = CC(C)[C@H](C[C@H](O)[C@H](CC1CCCCC1)N[*:1])C(=O)[*:2]; Suberoyl(NMe-taurine) = CN(CCS(=O)(=O)O)C(=O)CCCCCCC(=O)*; X3 = CC(C)C[C@H](N[*:1])[C@@H](O)C[C@H](C(=O)[*:2])C(C)C; NH(2-picolyl-N-oxide) = [O-][n+]1ccccc1CN*; γGlu = O=C(O)[C@H](CCC(=O)[*:2])N[*:1]; NMeH = CN[C@@H](Cc1c[nH]cn1)C(=O)O; NHCH2(2-pyridyl) = c1ccc(CN*)nc1; X4 = O=C(CCCO[P+]([O-])(O)O)*; X5 = O=C(CCCOP(=O)(O)O)*; X2 = O=C(COP(=O)(O)O)*

target: T1, Renin (Homo sapiens, UniProt P00797); assay: Inhibition of human plasma renin.; type: cell-free
T1 sequence (P00797 whole entry): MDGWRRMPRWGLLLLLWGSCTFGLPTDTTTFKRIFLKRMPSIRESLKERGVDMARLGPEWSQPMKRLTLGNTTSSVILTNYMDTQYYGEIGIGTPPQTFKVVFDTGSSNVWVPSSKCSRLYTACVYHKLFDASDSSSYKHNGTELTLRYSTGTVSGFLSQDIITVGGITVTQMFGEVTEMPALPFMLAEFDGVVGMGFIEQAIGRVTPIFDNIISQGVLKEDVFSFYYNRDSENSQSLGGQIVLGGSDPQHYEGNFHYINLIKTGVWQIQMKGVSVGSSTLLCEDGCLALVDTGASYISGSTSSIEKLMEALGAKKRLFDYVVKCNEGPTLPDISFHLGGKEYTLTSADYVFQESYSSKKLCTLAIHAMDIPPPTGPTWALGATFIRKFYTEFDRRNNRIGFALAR
Outline: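 IC50 taken as the inhibitor concentration at which 50% of renin enzymatic activity remains.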

| Structure (SMILES) | pIC50 |
| --- | --- |
| CC(C)CCNC(=O)[C@@H](C[C@H](O)[C@H](CC1CCCCC1)NC(=O)[C@H](Cc1c[nH]cn1)N(C)C(=O)[C@H](Cc1ccccc1)NC(=O)CC(C)(C)N)C(C)C | 9.39 |
| CC(C)CCNC(=O)[C@@H](C[C@H](O)[C@H](CC1CCCCC1)NC(=O)[C@H](Cc1c[nH]cn1)N(C)C(=O)[C@H](Cc1ccccc1)NC(=O)[C@@H]1CCCN1C(=O)CC[C@H](N)C(=O)O)C(C)C | 9.55 |
| CC[C@H](C)[C@H](NC(=O)[C@@H](C[C@H](O)[C@H](CC1CCCCC1)NC(=O)[C@H](Cc1c[nH]cn1)N(C)C(=O)[C@H](Cc1ccccc1)NC(=O)CC(C)(C)N)C(C)C)C(=O)NCc1cccc[n+]1[O-] | 9.37 |
| CC[C@H](C)[C@H](NC(=O)[C@@H](C[C@H](O)[C@H](CC1CCCCC1)NC(=O)[C@H](Cc1c[nH]cn1)N(C)C(=O)[C@H](Cc1ccccc1)NC(=O)CC(C)(C)N)C(C)C)C(=O)NCc1ccccn1 | 9.54 |
| CC[C@H](C)[C@H](NC(=O)[C@@H](CC(O)[C@H](CC(C)C)NC(=O)[C@H](Cc1c[nH]cn1)N(C)C(=O)[C@H](Cc1ccccc1)NC(=O)[C@@H]1CCCN1C(=O)COP(=O)(O)O)C(C)C)C(=O)NCc1cccc[n+]1[O-] (some centres undefined) (X2-PF[NMeH][LeuΨ(ξCHOHCH2)Val]I-{NH(2-picolyl-N-oxide)}) | 8.60 |
| CC[C@H](C)[C@H](NC(=O)[C@@H](CC(O)[C@H](CC(C)C)NC(=O)[C@H](Cc1cnc[nH]1)N(C)C(=O)[C@H](Cc1ccccc1)NC(=O)[C@@H]1CCCN1C(=O)CCCO[P+]([O-])(O)O)C(C)C)C(=O)NCc1cccc[n+]1[O-] (some centres undefined) (X4-PF[NMeH][LeuΨ(ξCHOHCH2)Val]I-{NH(2-picolyl-N-oxide)}) | 8.72 |
| CC[C@H](C)[C@H](NC(=O)[C@@H](C[C@H](O)[C@H](CC1CCCCC1)NC(=O)[C@H](Cc1c[nH]cn1)N(C)C(=O)[C@H](Cc1ccccc1)NC(=O)[C@@H]1CCCN1C(=O)CC[C@H](N)C(=O)O)C(C)C)C(=O)NCc1cccc[n+]1[O-] (γGlu-PF[NMeH][X1]I-{NH(2-picolyl-N-oxide)}) | 9.49 |
| CC[C@H](C)[C@H](NC(=O)[C@@H](C[C@H](O)[C@H](CC1CCCCC1)NC(=O)[C@H](Cc1c[nH]cn1)N(C)C(=O)[C@H](Cc1ccccc1)NC(=O)[C@@H]1CCCN1C(=O)CC[C@H](N)C(=O)O)C(C)C)C(=O)NCc1ccccn1 (γGlu-PF[NMeH][X1]I-{NHCH2(2-pyridyl)}) | 9.54 |

The next lines start with the values.

| pIC50 | Structure (SMILES) |
| --- | --- |
| 9.18 | CC[C@H](C)[C@H](NC(=O)[C@@H](C[C@H](O)[C@H](CC(C)C)NC(=O)[C@H](Cc1c[nH]cn1)N(C)C(=O)[C@H](Cc1ccccc1)NC(=O)CCCCCCC(=O)N(C)CCS(=O)(=O)O)C(C)C)C(=O)NCc1ccccn1 |
| 8.92 | CC[C@H](C)[C@H](NC(=O)[C@@H](C[C@H](O)[C@H](CC(C)C)NC(=O)[C@H](Cc1c[nH]cn1)N(C)C(=O)[C@H](Cc1ccccc1)NC(=O)CCCCCCC(=O)N(C)CCS(=O)(=O)O)C(C)C)C(=O)NCc1cccc[n+]1[O-] |
| 8.80 | CC[C@H](C)[C@H](NC(=O)[C@@H](C[C@H](O)[C@H](CC(C)C)NC(=O)[C@H](Cc1c[nH]cn1)N(C)C(=O)[C@H](Cc1ccccc1)NC(=O)[C@@H]1CCCN1C(=O)COP(=O)(O)O)C(C)C)C(=O)NCc1ccccn1 (X2-PF[NMeH][X3]I-{NHCH2(2-pyridyl)}) |
| 9.35 | CC[C@H](C)[C@H](NC(=O)[C@@H](C[C@H](O)[C@H](CC(C)C)NC(=O)[C@H](Cc1c[nH]cn1)N(C)C(=O)[C@H](Cc1ccccc1)NC(=O)[C@@H]1CCCN1C(=O)CCCOP(=O)(O)O)C(C)C)C(=O)NCc1ccccn1 (X5-PF[NMeH][X3]I-{NHCH2(2-pyridyl)}) |
| 9.51 | CC[C@H](C)[C@H](NC(=O)[C@@H](CC(O)[C@H](CC(C)C)NC(=O)[C@H](Cc1c[nH]cn1)N(C)C(=O)[C@H](Cc1ccccc1)NC(=O)[C@@H]1CCCN1C(=O)CCCCCCC(=O)N(C)CCS(=O)(=O)O)C(C)C)C(=O)NCc1cccc[n+]1[O-] (some centres undefined) ({Suberoyl(NMe-taurine)}-PF[NMeH][LeuΨ(ξCHOHCH2)Val]I-{NH(2-picolyl-N-oxide)}) |
| 8.74 | CC[C@H](C)[C@H](NC(=O)[C@@H](CC(O)[C@H](CC(C)C)NC(=O)[C@H](Cc1c[nH]cn1)N(C)C(=O)[C@H](Cc1ccccc1)NC(=O)[C@@H]1CCCN1C(=O)CCCCCCC(=O)N(C)CCS(=O)(=O)O)C(C)C)C(=O)NCc1ccccn1 (some centres undefined) ({Suberoyl(NMe-taurine)}-PF[NMeH][LeuΨ(ξCHOHCH2)Val]I-{NHCH2(2-pyridyl)}) |
